The chains are these.
B1: tRNA (parent)
chain: GUUCCGUUGGCGUAAUGGUAACGCGUCUCCCUCCUAAGGAGAAGACUGCGGGUUCGAGUCCCGUACGGAACG

In the series the parent is B1. Put plainly: yeast fitness, log relative to wild type (ln ratio); higher = fitter; tRNA-Arg(CCU), competitive growth, 37 C, 1 M NaCl. Put shortly:
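BY4742 cells without the chromosomal tRNA-Arg(CCU) gene carried a combinatorial variant library on a HIS3 centromeric plasmid, from two independent transformations. After 4 generations in SC-HIS at 30 °C, pools spent ~6.5 generations (~26.5 h) in SC-HIS 1M NaCl at 37 °C, giving three outputs per input, and 125 bp paired-end Illumina reads counted the variants. Fitness is the natural log of each genotype's generations over the wild type's, with generations taken as OD-scaled log2 output/input frequency weighted by inverse variance across replicates.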
As for G6U A43C C46U C71U, the “yeast fitness (ln)” value is -0.193.

Turning to G6U C27U A43C C46U A69G C71U, the “yeast fitness (ln)” value was -0.339.

Consider G6U A69G, for which the “yeast fitness (ln)” value is -0.234.

As to G6A C27U C66A A69G A70U, the “yeast fitness (ln)” value is -0.243.

With G6A A43C C66U A70G, the “yeast fitness (ln)” value was -0.128.

In the case of G6A A43C C66U A70U, the “yeast fitness (ln)” value is -0.204.

Consider G6A C66U A70U C71U, for which the “yeast fitness (ln)” value was -0.462.

For the variant G6A C27U A43C C46U A69G A70G C71U, the “yeast fitness (ln)” value was -0.306.

In the case of G6U A43C C66A A69G, the “yeast fitness (ln)” value is -0.0712.

As for G6U A43C C66A A69G C71U, the “yeast fitness (ln)” value is -0.368.

As for G6A C46U C66A C71U, the “yeast fitness (ln)” value was -0.349.

As for G6A C27U A43C C46U C66A A69G A70U, the “yeast fitness (ln)” value was -0.28.

As for G6A C27U A43C C46U C66A A69G A70G, the “yeast fitness (ln)” value was -0.229.

G6A C27U C46U C66U A69G A70G: the “yeast fitness (ln)” value was -0.213.

On to G6A C27U C46U C66U A69G A70U, for which the “yeast fitness (ln)” value is -0.196.

As for G6U A43C C66U A69G C71U, the “yeast fitness (ln)” value was -0.394.

For G6U A43C C66A A70U C71U, the “yeast fitness (ln)” value is -0.29.

For G6U A43C C66A A70G C71U, the “yeast fitness (ln)” value was -0.177.

In the case of G6A C46U C71U, the “yeast fitness (ln)” value is -0.359.

As to G6U C27U A43C C46U A69G, the “yeast fitness (ln)” value was -0.268.

In the case of G6U A69G A70U, the “yeast fitness (ln)” value was -0.145.

As to G6U A69G A70G, the “yeast fitness (ln)” value was -0.16.

Turning to G6A C27U C46U C66U A69G, the “yeast fitness (ln)” value is -0.0373.

On to G6A C27U C46U C66U, for which the “yeast fitness (ln)” value was -0.0122.

With G6A C27U C46U C66A, the “yeast fitness (ln)” value is -0.126.

Regarding G6A A69G C71U, the “yeast fitness (ln)” value is -0.134.

On to G6A C27U A43C A69G A70U C71U, for which the “yeast fitness (ln)” value was -0.238.

On to G6A C46U C66U C71U, for which the “yeast fitness (ln)” value was -0.0146.

Take G6U A43C A70G C71U: the “yeast fitness (ln)” value is -0.249.

Regarding G6A C27U C46U A69G, the “yeast fitness (ln)” value is -0.183.

For the variant G6U C27U A43C C46U A70G C71U, the “yeast fitness (ln)” value is -0.337.

Regarding G6A A43C C46U C66U A70U, the “yeast fitness (ln)” value is -0.183.

G6A A43C C46U C66U A70G: the “yeast fitness (ln)” value was -0.0403.

G6A C66U A69G A70G: the “yeast fitness (ln)” value was -0.0412.

In the case of G6A C66U A69G A70U, the “yeast fitness (ln)” value was -0.335.

As for G6U C27U A43C C46U A69G A70G, the “yeast fitness (ln)” value is -0.339.

With G6U C27U A43C C46U A69G A70U, the “yeast fitness (ln)” value is -0.245.

G6A C27U C71U: the “yeast fitness (ln)” value is -0.204.

Regarding G6A C46U C66U A70U C71U, the “yeast fitness (ln)” value is -0.423.

In the case of G6A C27U A70U C71U, the “yeast fitness (ln)” value was -0.227.

Take G6A A43C C66U A69G A70U C71U: the “yeast fitness (ln)” value is -0.295.

In the case of G6U A43C C66A A69G A70G C71U, the “yeast fitness (ln)” value is -0.299.

As for G6A C66U, the “yeast fitness (ln)” value was -0.0046.

Regarding G6A C66A, the “yeast fitness (ln)” value was -0.163.

In the case of G6U A43C C46U C66U A70G C71U, the “yeast fitness (ln)” value is -0.295.

Regarding G6A C27U A43C C46U C66U, the “yeast fitness (ln)” value was -0.0283.

Regarding G6A C27U A43C C46U C66A, the “yeast fitness (ln)” value was -0.269.

With G6U C27U A43C C46U A69G A70U C71U, the “yeast fitness (ln)” value was -0.45.

As to G6U A43C C46U C66A A69G A70G C71U, the “yeast fitness (ln)” value was -0.167.

G6A C27U A43C C66A A70U: the “yeast fitness (ln)” value is -0.204.

Consider G6A C27U A43C C66A A70G, for which the “yeast fitness (ln)” value is -0.337.

Take G6U A69G A70U C71U: the “yeast fitness (ln)” value was -0.394.

As for G6U C27U A43C, the “yeast fitness (ln)” value is -0.197.

With G6U C27U A43C C46U C66A A70U C71U, the “yeast fitness (ln)” value is -0.357.

Take G6U C27U A43C C46U C66A A69G A70U C71U: the “yeast fitness (ln)” value is -0.611.

G6A C46U A69G A70G: the “yeast fitness (ln)” value was -0.18.

On to G6A C46U A69G A70U, for which the “yeast fitness (ln)” value was -0.176.

For G6A C66U A70G C71U, the “yeast fitness (ln)” value was -0.358.

For G6U A43C C46U C66A A70U C71U, the “yeast fitness (ln)” value was -0.214.

Turning to G6U A43C C46U C66U A70U C71U, the “yeast fitness (ln)” value was -0.359.

Turning to G6A C27U C46U A69G A70U, the “yeast fitness (ln)” value was -0.257.

Take G6A C27U C46U A69G A70G: the “yeast fitness (ln)” value is -0.237.

In the case of G6A C27U A70G C71U, the “yeast fitness (ln)” value is -0.291.

As for G6A C46U, the “yeast fitness (ln)” value is -0.0181.

As for G6U C27U A43C C46U A70U, the “yeast fitness (ln)” value was -0.206.

G6U C27U A43C C46U A70G: the “yeast fitness (ln)” value is -0.248.

Regarding G6U C27U A43C C46U C66A C71U, the “yeast fitness (ln)” value was -0.299.

As for G6A C27U C46U C66A A70U, the “yeast fitness (ln)” value was -0.102.

As to G6A C27U C46U C66A A70G, the “yeast fitness (ln)” value was -0.218.

As for G6A A43C C66U A69G A70G C71U, the “yeast fitness (ln)” value was -0.261.

As to G6A C46U C66A A70G C71U, the “yeast fitness (ln)” value is -0.169.

With G6A A43C C66U C71U, the “yeast fitness (ln)” value was -0.335.

With G6U A43C C46U A69G A70U, the “yeast fitness (ln)” value was -0.236.

In the case of G6U A43C C46U A69G A70G, the “yeast fitness (ln)” value was -0.232.

As for G6U C27U A43C C46U A69G A70G C71U, the “yeast fitness (ln)” value was -0.356.

For the variant G6A A43C C66U A69G, the “yeast fitness (ln)” value is -0.109.

Consider G6A A43C C46U C66U A70U C71U, for which the “yeast fitness (ln)” value is -0.268.

With G6A A43C C66U A69G C71U, the “yeast fitness (ln)” value was -0.51.

Consider G6U A43C C66U A70G C71U, for which the “yeast fitness (ln)” value is -0.392.

As to G6U A43C C46U A69G A70U C71U, the “yeast fitness (ln)” value was -0.438.

Regarding G6U C27U A43C C46U C66A A69G A70G, the “yeast fitness (ln)” value is -0.471.

In the case of G6U C27U A43C C46U C66A A69G A70U, the “yeast fitness (ln)” value is -0.462.

Take G6U A43C A69G A70G C71U: the “yeast fitness (ln)” value was -0.327.

Values taken from the RNAGym collection of RNA variant scans (doi:10.1038/s41586-018-0170-7).
